# Laboratory results taken from article PMC6925336 (European journal of pharmaceutical sciences : official …, 2019).
# Where “and” joins values, the source holds several entries; their conditions need not be identical. Equal values may be shown once.
# Columns and labels:
# [1] = test system: pCHK1 S345; assay: Pharmacodynamic study, immunohistochemistry of G3MB tumor tissue: pCHK1 S345; assay type: in vivo, mice bearing G3MB
# Method in brief: (§1)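 G3MB-bearing mice (N=21), enrolled at ~1×10^7 photons/sec, were randomized to vehicle or one 20 mg/kg IV bolus. Brains were harvested pre-dose and at 1, 2, 6 and 24 h post-dose and fixed in paraformaldehyde. Immunohistochemistry was done for pCHK1 S345, γ-H2AX and cleaved caspase-3. Scanned slides were quantified as percent positive-staining cells.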
# [2] = test system: cleaved caspase-3; assay type: in vivo, mice bearing G3MB; conditions: 20 mg/kg IV single dose, at 24 hours post-dose; not statistically significant
# Method in brief: as §1
# [3] = test system: γ-H2AX; assay: Pharmacodynamic study, immunohistochemistry of G3MB tumor tissue: γ-H2AX; assay type: in vivo, mice bearing G3MB
# Method in brief: as §1
# [4] = adult patients, recommended phase II dosage of 105 mg/m^2; ref Hong et al., 2016; cited from earlier work
# [5] = Plasma pharmacokinetic study, 10 mg/kg SQ, population model; assay type: in vivo, CD-1 nude mice bearing G3MB; conditions: for AUC: Model-derived AUCplasma, total plasma
# Method in brief: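 Nine female CD-1 nude mice carrying orthotopic mouse G3MB cells (enrolled at ~1×10^7 photons/sec) got 10 mg/kg SQ in 20% w/v Captisol. Population design: 2–3 samples per mouse up to 24 h, […]. Plasma assayed by LC-MS/MS. Fit with a two-compartment model with first-order absorption and linear elimination (apparent parameters); FOCE with interaction; log-normal inter-individual variability.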
# [6] = Cerebral microdialysis, brain ECF, non-tumor bearing; assay type: in vivo, CD-1 nude mice (non-tumor bearing); conditions: 10 mg/kg SQ
# Method in brief: (§2)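 Female CD-1 nude mice, non-tumor-bearing (N=7) or with cortical G3MB implants enrolled at ~1×10^7 photons/sec (N=8). Stereotactic cortical guide cannula; 1 mm probe (38 kDa MWCO) perfused with Ringer's at 0.5 µl/min, 1 h equilibration. Single 10 mg/kg SQ dose. Hourly dialysate to 24 h; plasma at 0.25, 6.5 and 24 h. LC-MS/MS. Unbound ECF = dialysate/probe recovery. Population PK model gave per-mouse AUCs and ECF rate constants.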
# [7] = Cerebral microdialysis, tumor ECF, mice bearing G3MB; assay type: in vivo, CD-1 nude mice bearing G3MB
# Method in brief: as §2
# [8] = Plasma protein binding by equilibrium dialysis; assay type: in vitro ADME, mouse
# Method in brief: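 Equilibrium dialysis. CD-1 mouse plasma (sodium heparin) was spiked at final 2–2000 ng/ml (eight levels), in triplicate, against blank Ringer's solution. Rotated at 37°C for 24 h, then both sides sampled. Fraction unbound = buffer-side concentration / plasma-side total concentration.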
# [9] = Plasma pharmacokinetic study, 20 mg/kg IV, PK/PD model; assay type: in vivo, CD-1 nude mice bearing G3MB; conditions: plasma model re-estimated with 20 mg/kg IV data
# Method in brief: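 Nine female CD-1 nude mice with orthotopic G3MB (~1×10^7 photons/sec) got 20 mg/kg prexasertib mesylate IV in 20% w/v Captisol. Sparse sampling: 2–3 plasma samples per mouse to 24 h, LC-MS/MS.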
# [10] = PK/PD model, fixed based upon a sensitivity analysis
# [11] = 10 mg/kg SQ, apparent parameter
# [12] = 10 mg/kg SQ, ECF model, G3MB mice
compound,measurement,setting,value
"COc1cccc(OCCCN)c1-c1cc(Nc2cnc(C#N)cn2)n[nH]1 [prexasertib, 5-(5-[2-(3-Aminopropoxy)-6-methoxyphenyl]-1H-pyrazol-3-yl}amino)pyrazine-2-carbonitrile methanesulfonate hydrate]",Time of peak induction of pCHK1 S345 after the dose,[1]; 20 mg/kg IV single dose,2 hours
same,Time pCHK1 S345 stayed above baseline after the dose,[1]; 20 mg/kg IV single dose,at least 6 hours
same,Peak in pCHK1 S345 nuclear staining,"[1]; 20 mg/kg IV single dose, at 2 hours",2.2 fold
same,EC50 at 20 mg/kg,"[1]; Mus musculus, iv, read-out: pCHK1 S345 EC50, prexasertib ECF concentration for 50% stimulation of maximum function of kin, estimate (RSE%), PK/PD model, 20 mg/kg IV, tumor ECF, preliminary",0.0102 µg/mL
same,"pCHK1 S345 EC50, prexasertib ECF concentration for 50% stimulation of maximum function of kin, estimate (RSE%)","[1]; PK/PD model, 20 mg/kg IV, tumor ECF, preliminary, 20 mg/kg",10.15 (26.5%) ng/ml
same,"pCHK1 S345 Emax, maximum extent of stimulation",[1]; [10],2.0 (-)
same,Increase of cleaved caspase-3,[2],1.4 fold
same,Time of peak induction of γ-H2AX after the dose,[3]; 20 mg/kg IV single dose,2 h
same,Time γ-H2AX was elevated above baseline,[3]; 20 mg/kg IV single dose,at least 6 hours
same,"pH2Ax Emax, maximum extent of stimulation",[3]; [10],5.0 (-)
same,"Plasma exposure AUCplasma, 0−∞ (mean ±SD)",[4],2410 ± 1229 ng·h/mL
same,"CL, plasma (central) clearance, estimate (RSE%)",[5]; [11],5.64 (4.3%) l/h/kg
same,"Q, tissue (peripheral) clearance, estimate (RSE%)",[5]; [11],0.58 (13%) l/h/kg
same,"Vc, plasma (central) volume, estimate (RSE%)",[5]; [11],1.81 (18%) l/kg
same,"Vp, tissue (peripheral) volume, estimate (RSE%)",[5]; [11],3.42 (8.0%) l/kg
same,"ka, absorption rate constant, estimate (RSE%)","[5]; 10 mg/kg SQ, plasma population model",1.07 (12%) h^−1
same,half-life,"[5]; female, CD-1 nude, mouse, plasma, subcutaneous, 10 mg/kg",4.5 h
same,AUC,"[5]; female, CD-1 nude, mouse, plasma, subcutaneous, 10 mg/kg, 0−∞ (mean ± SD), 10 mg/kg SQ",1820 ± 462 ng·h/mL
same,AUC,"[5]; female, CD-1 nude, mouse, plasma, subcutaneous, 10 mg/kg, 0−∞, range, 10 mg/kg SQ",1460 to 2880 ng·h/mL
same,"θNTB on CLef, proportional shift for NTB mice, estimate (RSE%)",[6]; ECF model,2.20 (38%)
same,"θNTB on CLin, proportional shift for NTB mice, estimate (RSE%)",[6]; ECF model,0.93 (45%)
same,"θNTB on kb45, proportional shift for NTB mice, estimate (RSE%)",[6]; ECF model,5.90 (77%)
same,"θNTB on kb54, proportional shift for NTB mice, estimate (RSE%)",[6]; ECF model,17.9 (32%)
same,Time of maximum brain ECF concentrations post-dose,[6]; NTB mice,1 h
same,AUCplasma of unbound prexasertib (mean ± SD),"[6]; NTB mice, at 24 hours post-dose, from total exposure and FU",271 ± 23 ng·h/mL
same,Unbound AUCECF (mean ± SD),"[6]; brain ECF, NTB mice, at 24 hours post-dose",24.8 ± 11.8 ng·h/mL and 24.8 ng·h/mL
same,"kb45, peripheral rate constant, estimate (RSE%)",[7]; [12],0.39 (24%) h^−1
same,"kb54, peripheral rate constant, estimate (RSE%)",[7]; [12],0.05 (41%) h^−1
same,Time of maximum tumor ECF concentrations post-dose,"[7]; 10 mg/kg SQ, mice bearing G3MB",1 h
same,Unbound AUCECF (mean ± SD),"[7]; 10 mg/kg SQ, tumor ECF, tumor-bearing mice, at 24 hours post-dose",47.3 ± 17 ng·h/mL
same,Kp uu,"[7]; CD-1 nude, mouse, tumor ECF (microdialysate) / unbound plasma, subcutaneous, 10 mg/kg",0.17 ± 0.08
same,Binding to the dialysis membrane of the Equilibrium Dialyzer plate,[8],negligibly bound
same,fraction unbound at 24 h,"[8]; CD-1, mouse, plasma",0.11
same,"CL, plasma clearance, estimate (RSE%)",[9],6.03 (8.0%) l/h/kg
same,"Q, tissue (peripheral) clearance, estimate (RSE%)",[9],0.807 (10%) l/h/kg
same,"Vc, plasma volume, estimate (RSE%)",[9],2.67 (13%) l/kg
same,"Vp, tissue (peripheral) volume, estimate (RSE%)",[9],3.79 (6.0%) l/kg
same,"ka, absorption rate constant, estimate (RSE%)",[9],1.16 (10%) h^−1
